# Laboratory results published in ChEMBL document CHEMBL2177092, “Phosphoramidate ProTides of the anticancer agent FUDR successfully deliver the preformed bioactive monophosphate in cells and confer advantage over the parent nucleoside” (J Med Chem, 2011).
# Experiments:
# HeLa [1] = assay: Cytostatic activity against human HeLa cells […] by cell counting; type: functional, cell-based
# CCRF-CEM [2] = assay: Cytostatic activity against human CEM/0 cells after 72 hrs by cell counting; type: functional, cell-based
# Procedure, shortened: (§1)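 Suspension leukemia cells in DMEM with 10% FBS, 10 mM Hepes and 1 mM sodium pyruvate at 37 °C under 5% CO2. Seeded at 60 000 cells/well with graded compound levels. Grown 48 h (L1210) or 72 h (CEM), then counted by Coulter counter. […] Mean ± SD of two to four independent experiments.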
# HeLa [3] = assay: Cytostatic activity against thymidine-kinase deficient human HeLa cells […]; type: functional, cell-based
# L1210 [4] = assay: Cytostatic activity against thymidine-kinase deficient mouse L1210 cells after 48 hrs by cell counting; type: functional, cell-based; settings: L1210, 48 h
# Procedure, shortened: (§2)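 Suspension leukemia cells in DMEM with 10% FBS, 10 mM Hepes and 1 mM sodium pyruvate at 37 °C under 5% CO2. Seeded at 60 000 cells/well with graded compound levels. Grown 48 h (L1210) or 72 h (CEM), then counted by Coulter counter. Mean ± SD of two to four independent experiments.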
# L1210 [5] = assay: Cytostatic activity against Mycoplasma hyorhinis-infected mouse L1210 cells after 48 hrs by cell counting; type: functional, cell-based; settings: L1210, 48 h; procedure, shortened: as §2
# [6] = Cytostatic activity against mouse L1210/0 cells after 48 hrs by cell counting; type: functional, cell-based; settings: L1210/0, 48 h; procedure, shortened: as §2
# L1210 [7] = assay: Ratio of FUDR IC50 to compound IC50 for thymidine-kinase deficient mouse L1210 cells after 48 hrs by cell counting; type: functional
# CCRF-CEM [8] = assay: Cytostatic activity against thymidine-kinase deficient human CEM cells after 72 hrs by cell counting; type: functional, cell-based; procedure, shortened: as §2
# L1210 [9] = assay: Ratio of IC50 for Mycoplasma hyorhinis-infected mouse L1210 cells to IC50 for mouse L1210/0 cells after 48 hrs by cell counting; type: functional
# Procedure, shortened: (§3)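 Murine L1210/0 cells were compared with L1210/TK cells, selected for resistance to 5-bromo-2'-dUrd, and with L1210.Hyor cells, chronically infected with Mycoplasma hyorhinis. Cells were grown in DMEM with 10% FBS, 10 mM Hepes and 1 mM pyruvate at 37 °C and 5% CO2, then seeded at 60 000 cells/well with compound. They were Coulter-counted after 48 h. […] Mean of 2–4 experiments.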
# CCRF-CEM [10] = assay: Cytostatic activity against human CEM cells expressing human ENT1 transporter after 72 hrs by cell counting in presence of NBMPR; type: functional, cell-based
# Procedure, shortened: (§4)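 CEM/hEnt-1 cells with 10 μM dipyridamole or 10 μM NBMPR added alongside graded compound levels, in DMEM with 10% FBS, 10 mM Hepes and 1 mM sodium pyruvate at 37 °C under 5% CO2. Seeded at 60 000 cells/well, counted by Coulter counter after 3 days.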
# CCRF-CEM [11] = assay: Cytostatic activity against human CEM cells expressing human ENT1 transporter after 72 hrs by cell counting in presence of dipyridamole; type: functional, cell-based; procedure, shortened: as §4
# CCRF-CEM [12] = assay: Ratio of IC50 for human CEM cells expressing human ENT1 transporter in presence of NBMPR to IC50 for human CEM cells expressing human ENT1 transporter; type: functional
# Procedure, shortened: (§5)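 Human T-lymphocyte CEM cells with (CEM/hEnt-1) or lacking (CEM/hEnt-0) the hENT1 transporter were seeded at 60 000 cells/well with graded compound concentrations. Transporter-inhibition runs added dipyridamole (10 μM) or NBMPR (10 μM) to CEM/hEnt-1 cells. […] Ratios are formed against untreated CEM/hEnt-1 IC50. Mean of 2–4 experiments.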
# CCRF-CEM [13] = assay: Cytostatic activity against human CEM cells expressing human ENT1 transporter after 72 hrs by cell counting; type: functional, cell-based; procedure, shortened: as §1
# [14] = Stability of the compound in potassium phosphate buffer at pH 7.4 assessed as E.coli thymidine phosphorylase-mediated release of 5-FU after 5 mins by [19F] NMR spectroscopy; type: ADME; settings: pH 7.4, 5 min
# Procedure, shortened: (§6)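 Compound (6.0 mg) in methanol-d4 plus 300 mM potassium phosphate buffer pH 7.4. […] 19F NMR recorded at 5 min, 14 h and 72 h at 25 °C, with 5-FU identified by its signal near δF 169.50 ppm.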
# [15] = Hydrolytic stability in aqueous buffer at pH 1 at 2.6 mg measured every 12 mins over 14 hrs by [31P]NMR spectroscopy; type: physicochemical; settings: pH 1, 14 h
# Procedure, shortened: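 Compound (2.6 mg) in methanol-d4 with pH 1 buffer made from equal parts 0.2 M HCl and 0.2 M KCl. 31P NMR at 37 °C, spectra recorded every 12 min over 14 h.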
# [16] = Hydrolytic stability in aqueous buffer at pH 8 at 4.5 mg measured every 12 mins over 14 hrs by [31P]NMR spectroscopy; type: physicochemical; settings: pH 8, 14 h
# Procedure, shortened: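 Compound (4.5 mg) in methanol-d4 with pH 8 buffer (0.1 M Na2HPO4 adjusted with 0.1 M HCl). In situ 31P NMR (202 MHz) at 37 °C, spectra recorded every 12 min over 14 h.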
# CCRF-CEM [17] = assay: Ratio of IC50 for human CEM cells expressing human ENT1 transporter in presence of dipyridamole to IC50 for human CEM cells expressing human ENT1 transporter; type: functional; procedure, shortened: as §5
# CCRF-CEM [18] = assay: Ratio of IC50 for ENT1 transporter-deficient human CEM cells to IC50 for human CEM cells expressing human ENT1 transporter after 72 hrs by cell counting; type: functional; procedure, shortened: as §5
# [19] = Stability of the compound in potassium phosphate buffer at pH 7.4 assessed as E.coli thymidine phosphorylase-mediated release of 5-FU after 14 to 72 hrs by [19F] NMR spectroscopy; type: ADME; procedure, shortened: as §6
# CCRF-CEM [20] = assay: Cytostatic activity against ENT1 transporter-deficient human CEM cells after 72 hrs by cell counting; type: functional, cell-based; procedure, shortened: as §1
# [21] = Drug metabolism in Trizma buffer at pH 7.6 assessed as metabolite 5-Fluoro-2'-deoxyuridine-5'-O-[1-naphthyl(L-alaninyl)]phosphate formation at 3 mg measured every 7 mins over 14 hrs by [31P]NMR spectroscopy in presence of carboxypeptidase Y; type: physicochemical; settings: pH 7.6, 14 h
# Procedure, shortened: (§7)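 Compound (3.0 mg) in acetone-d6 with Trizma buffer pH 7.6. A control 31P NMR spectrum (202 MHz) was taken at 25 °C, then defrosted carboxypeptidase Y (0.1 mg in Trizma) added. Spectra recorded every 7 min over 14 h at 25 °C to follow conversion to metabolites. Half-life was estimated from these spectra.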
# L1210 [22] = assay: Ratio of IC50 for thymidine-kinase deficient mouse L1210 cells to IC50 for mouse L1210/0 cells after 48 hrs by cell counting; type: functional; procedure, shortened: as §3
# [23] = Ratio of 5-FU IC50 to compound IC50 for mouse L1210/0 cells after 48 hrs by cell counting; type: functional
# [24] = Half life in Trizma buffer at pH 7.6 at 3 mg by [31P]NMR spectroscopy in presence of carboxypeptidase Y; type: physicochemical; settings: yeast (Saccharomyces cerevisiae); procedure, shortened: as §7
# [25] = Drug metabolism in Trizma buffer at pH 7.6 assessed as metabolite 5-Fluoro-2'deoxyuridine 5'-O-[(L-Alaninyl)]phosphate formation at 3 mg measured after 45 mins by [31P]NMR spectroscopy in presence of carboxypeptidase Y; type: physicochemical; settings: pH 7.6, 0.75 h; procedure, shortened: as §7
# HeLa [26] = assay: Ratio of IC50 for thymidine-kinase deficient human HeLa cells to IC50 for human HeLa cells by cell counting
Compound,IC50 (HeLa [1]),IC50 (CCRF-CEM [2]),IC50 (HeLa [3]),IC50 (L1210 [4]),IC50 (L1210 [5]),IC50 [6],IC50 (CCRF-CEM [8]),Ratio IC50 (L1210 [9]),Ratio IC50 (L1210 [22]),further results
C[C@H](NP(=O)(OC[C@H]1O[C@@H](n2cc(F)c(=O)[nH]c2=O)C[C@@H]1O)Oc1ccccc1)C(=O)OC1CCCCC1 (mixture of isomers),180 nM,170 nM,5900 nM,140 nM,40 nM,32 nM,1200 nM,1.25,,Ratio IC50 (L1210 [7]): 21
C[C@H](NP(=O)(OC[C@H]1O[C@@H](n2cc(F)c(=O)[nH]c2=O)C[C@@H]1O)Oc1ccccc1)C(=O)OCc1ccccc1 (mixture of isomers),130 nM,180 nM,19000 nM,13000 nM,150 nM,26 nM,22000 nM,5.8,,IC50 (CCRF-CEM [10]): 720 nM; IC50 (CCRF-CEM [11]): 660 nM; Ratio IC50 (CCRF-CEM [12]): 2; IC50 (CCRF-CEM [13]): 130 nM; Stability [14]: Stable; Stability [15]: Stable; Stability [16]: Stable; Ratio IC50 (CCRF-CEM [17]): 2; Ratio IC50 (CCRF-CEM [18]): 7; Stability [19]: Stable; IC50 (CCRF-CEM [20]): 1400 nM
CCCCCOC(=O)[C@H](C)NP(=O)(OC[C@H]1O[C@@H](n2cc(F)c(=O)[nH]c2=O)C[C@@H]1O)Oc1cccc2ccccc12 (mixture of isomers),29 nM,15 nM,440 nM,130 nM,6 nM,2.1 nM,280 nM,2.9,40,Drug metabolism [21]: Active; Ratio IC50 [23]: 100; half-life [24]: < 5 min; Drug metabolism [25]: Active
COC(=O)[C@H](C)NP(=O)(OC[C@H]1O[C@@H](n2cc(F)c(=O)[nH]c2=O)C[C@@H]1O)Oc1ccccc1 (mixture of isomers),280 nM,700 nM,4700 nM,41000 nM,870 nM,40 nM,35000 nM,22,2000,Ratio IC50 (HeLa [26]): 15
